From ChEMBL document CHEMBL1136814, “Design of a new peptidomimetic agonist for the melanocortin receptors based on the solution structure of the peptide ligand, Ac-Nle-cyclo[Asp-Pro-DPhe-Arg-Trp-Lys]-NH(2)” (Bioorg Med Chem Lett, 2003)

Columns and labels:
[1] = biological target: Melanocyte-stimulating hormone receptor (Mus musculus, UniProt Q01727); test: Binding affinity towards mouse Melanocortin 1 receptor (mMC1R) using [125I]NDP-alpha-MSH as radioligand
In short: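 Receptor membranes ([…]) incubated 2 h at 30 °C in assay buffer with test compound at various concentrations plus 0.2 nM 125I-NDP-α-MSH. Nonspecific binding taken with excess unlabeled NDP-MSH. Stopped by rapid filtration through GF/C glass-fibre filters, three ice-cold water washes, bound radioactivity by scintillation counting. IC50 from nonlinear regression of concentration curves.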

[2] = biological target: Melanocortin receptor 3 (Homo sapiens, UniProt P41968); test: Binding affinity towards human melanocortin 3 receptor (hMC3R) using [125I]NDP-alpha-MSH as radioligand
Chain of Melanocortin receptor 3 (P41968 whole entry): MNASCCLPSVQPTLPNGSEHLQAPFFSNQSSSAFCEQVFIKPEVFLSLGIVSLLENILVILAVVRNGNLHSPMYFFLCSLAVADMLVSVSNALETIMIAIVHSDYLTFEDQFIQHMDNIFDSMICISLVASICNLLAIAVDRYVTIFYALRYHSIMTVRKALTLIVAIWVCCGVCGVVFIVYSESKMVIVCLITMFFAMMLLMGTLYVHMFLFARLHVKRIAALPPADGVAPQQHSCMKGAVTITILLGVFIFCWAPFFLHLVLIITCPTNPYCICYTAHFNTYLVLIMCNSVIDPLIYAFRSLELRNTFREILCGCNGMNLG
In short: (§1)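 Nonspecific binding taken with excess unlabeled NDP-MSH. Stopped by rapid filtration through GF/C glass-fibre filters, three ice-cold water washes, bound radioactivity by scintillation counting. IC50 from nonlinear regression of concentration curves.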

[3] = biological target: T1, Melanocortin receptor 4 (Homo sapiens, UniProt P32245); test: Binding affinity towards human melanocortin 4 receptor (hMC4R) using [125I]NDP-alpha-MSH as radioligand; in short: as §1
T1 sequence (P32245 whole entry): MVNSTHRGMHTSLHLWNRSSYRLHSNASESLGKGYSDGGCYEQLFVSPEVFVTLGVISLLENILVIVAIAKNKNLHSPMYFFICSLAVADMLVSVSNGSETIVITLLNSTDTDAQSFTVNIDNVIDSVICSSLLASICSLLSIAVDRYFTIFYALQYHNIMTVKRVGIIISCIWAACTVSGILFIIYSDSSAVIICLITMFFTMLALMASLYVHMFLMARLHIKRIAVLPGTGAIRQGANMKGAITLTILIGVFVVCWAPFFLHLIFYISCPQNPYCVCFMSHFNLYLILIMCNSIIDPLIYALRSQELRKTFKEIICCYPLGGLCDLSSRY

[4] = biological target: T1, Melanocortin receptor 4; test: Intracellular levels of cAMP in HEK 293 cells expressing human melanocortin 4 receptor (hMC4R); type: cell-based, HEK293
In short: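 Cells seeded at 75,000/well on fibronectin and assayed about 48 h later. Medium replaced with DMEM containing IBMX, peptide added across a six-point dilution range starting at 0.1 nM, 30 min at 37 °C. Lysis stopped the reaction; cAMP quantified by chemiluminescent ELISA. EC50 reported as mean ± SEM of two determinations.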

Chain of Melanocyte-stimulating hormone receptor (Q01727 whole entry): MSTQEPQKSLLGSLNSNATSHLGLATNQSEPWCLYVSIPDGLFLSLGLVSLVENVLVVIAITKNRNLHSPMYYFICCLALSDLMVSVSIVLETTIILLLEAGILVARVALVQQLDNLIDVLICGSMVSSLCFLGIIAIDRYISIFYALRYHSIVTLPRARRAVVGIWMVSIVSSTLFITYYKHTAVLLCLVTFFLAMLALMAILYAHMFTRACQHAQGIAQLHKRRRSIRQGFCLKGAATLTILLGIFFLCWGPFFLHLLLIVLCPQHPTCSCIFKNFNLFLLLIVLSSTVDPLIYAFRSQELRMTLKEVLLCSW

SMILES | IC50 [1] [µM] | IC50 [2] [µM] | IC50 [3] [µM] | EC50 [4] [µM]
CC(=O)N[C@@H](Cc1ccccc1)C(=O)N(CCCCN=C(N)N)C1CCC(N(C)C(C)=O)CC1 (stereo partly drawn) | 9 | > 10 | > 10 | –
CC(=O)N[C@H](Cc1ccccc1)C(=O)N(CCCCNC(=N)N)C1CCC(N(CCc2c[nH]c3ccccc23)C(C)=O)CC1 (stereo in doubt; cis) | 0.051 | 0.28 | 0.0077 | 0.004
CC(=O)N[C@@H](Cc1ccccc1)C(=O)N(CCCCN)C1CCC(N(CCc2c[nH]c3ccccc23)C(C)=O)CC1 (stereo partly drawn) | 10 | > 10 | 9.25 | –
CC(=O)N(CCCCN=C(N)N)C1CCC(N(CCc2c[nH]c3ccccc23)C(C)=O)CC1 (stereo not drawn) | > 10 | > 10 | > 10 | –

Further lines, results first:

IC50 [1] [µM] | IC50 [2] [µM] | IC50 [3] [µM] | EC50 [4] [µM] | SMILES
– | – | 0.5 | – | CC(=O)N[C@H](Cc1ccccc1)C(=O)N(CCCCNC(=N)N)C1CCC(N(CCc2c[nH]c3ccccc23)C(C)=O)CC1 (stereo in doubt; 11)
> 10 | > 10 | 3.5 | 0.68 | CC(=O)N[C@H](Cc1ccccc1)C(=O)N(CCCCNC(=N)N)C1CCC(N(CCc2c[nH]c3ccccc23)C(C)=O)CC1 (stereo in doubt; trans)
